Compound activity deposited in PubChem BioAssay by The Scripps Research Institute Molecular Screening Center.
Shown are actives, neighbours in structure and some others; about 3.3% of the full set was active somewhere.
TCR-CD3 inh – inhibitors of human TCR-CD3 interaction; TAMRA-labeled TCR probe fluorescence, biochemical; inhibition, % at 9.4 µM; hit rate 0.37% among 360,000; AID 651800; in the data active means inhibition above about 19%;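 further: recombinant mutant TCR 2C K166C tagged with TAMRA read by polarization; 0% = receptor in buffer alone and 100% = receptor with positive control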
PRMT1 FP inh – blocks human protein arginine methyltransferase 1. Q99873. recombinant PRMT1, activity-based probe fluorescence polarization. inhibition, % at 2.79 µM. hit rate 1.3% among 370,000. AID 652257;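 active means inhibition above about 21% made by adding two undisclosed values, limit read from the data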
Target sequence (Q99873 whole entry, looked up): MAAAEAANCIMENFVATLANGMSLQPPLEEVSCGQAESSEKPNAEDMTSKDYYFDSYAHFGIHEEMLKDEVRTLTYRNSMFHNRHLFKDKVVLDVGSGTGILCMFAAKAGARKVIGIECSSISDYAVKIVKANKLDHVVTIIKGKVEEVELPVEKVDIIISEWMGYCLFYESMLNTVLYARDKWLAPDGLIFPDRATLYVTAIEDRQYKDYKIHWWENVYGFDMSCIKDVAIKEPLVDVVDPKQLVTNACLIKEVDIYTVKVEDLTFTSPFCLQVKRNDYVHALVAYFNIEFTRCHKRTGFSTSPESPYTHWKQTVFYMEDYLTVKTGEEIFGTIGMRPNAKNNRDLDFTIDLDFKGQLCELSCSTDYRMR
SIAE inh – blocks human sialic acid acetylesterase; SIAE FP-Rh probe binding, fluorescence polarization; Q9HAT2; hit rate 0.69% among 370,000; inhibition, % at 9.66 µM;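 active means inhibition above a cutoff: mean of compounds within the control limits plus 3 SD of those, cut at about 17% in these data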;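 further: 0% = plate median of compound wells and 100% = probe without SIAE protein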
ABHD4 inh – inhibitors of mouse ABHD4; purified mABHD4, FP-Rh probe fluorescence polarization; inhibition, % at 8.92 µM; hit rate 0.54% among 370,000;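 active means inhibition exceeding the mean over every tested compound plus 3 SD, cut at about 30% in these data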;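 further: 0% = plate median of compound wells and 100% = S159A mutant with DMSO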
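Assay system: mouse ABHD4 enzyme, wild type / Also added: fluorescent activity-based probe FP-Rh / Doses: single nominal dose of 8.92 µM, 0.89% DMSO final / Timing: 45 min compound pre-incubation plus 60 min probe step, 25 °C / Signal: FP readout, ex 525 nm / em 598 nm / Control set: S159A mutant/DMSO as 100%, compound-well median as 0%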
rCAG binder – molecules binding r(CAG) RNA repeats; r(CAG) RNA repeat, TO-PRO-1 dye displacement fluorescence; inhibition, % at 3 µM; hit rate 1.3% among 370,000; AID 651821;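 active means inhibition above the plate cutoff, the mean of all test compounds on that plate plus 3 SD, cut at about 35% in these data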;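 further: 0% = DMSO alone and 100% = 100 µM mitoxantrone as full dye displacement; higher means more dye released from RNA so lower well fluorescence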
PRMT1 confirm – confirmation of human PRMT1 inhibitors; inhibition, % at 2.79 µM; recombinant His-PRMT1, activity-based probe fluorescence polarization; hit rate 42% among 3,300; AID 687036; shares compounds with PRMT1 FP inh;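 active means mean inhibition across replicates above the hit cutoff derived for the earlier primary screen, cut at about 22% in these data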
Numbers without * were called inactive.

Results for COc1cc(/C=N/Nc2ccc(Cl)c(C(=O)O)c2)ccc1OC(=O)c1ccc(F)cc1 ?
TCR-CD3 inh: 0; PRMT1 FP inh: 5; SIAE inh: 11; ABHD4 inh: 6; rCAG binder: 9

Results for COc1ccc(CCNC(=O)CSc2nc3[nH]c(=O)cc(O)c3s2)cc1 ?
TCR-CD3 inh: 1; PRMT1 FP inh: 29*; SIAE inh: 7; ABHD4 inh: 10; rCAG binder: 22; PRMT1 confirm: 4

Results for O=C(Nc1ccccc1)Nc1ncc([N+](=O)[O-])s1 ?
TCR-CD3 inh: 0; PRMT1 FP inh: 1; SIAE inh: -6; ABHD4 inh: 1; rCAG binder: 11

How did CCOC(=O)CC[C@@]1(C(=O)OCC)C[C@@H](CC(=O)N2CCOCC2)C(=O)N2CCCC=C21 do in these assays?
PRMT1 FP inh: -2; SIAE inh: 4; ABHD4 inh: 6; rCAG binder: 0

Results for O=C(Nc1ccc(C(=O)O)cc1)/C(=C\c1ccco1)NC(=O)c1ccc(Br)cc1 ?
TCR-CD3 inh: -2; PRMT1 FP inh: 34*; SIAE inh: 2; ABHD4 inh: -6; rCAG binder: 17; PRMT1 confirm: 3

How did Cc1ccc(-c2nc3cnccn3c2Nc2ccc3c(c2)OCO3)o1 do in these assays?
TCR-CD3 inh: -1; PRMT1 FP inh: 26*; SIAE inh: 1; ABHD4 inh: 12; rCAG binder: 6; PRMT1 confirm: 2

How did CO/N=C/c1ccc(Oc2ccc([N+](=O)[O-])cc2[N+](=O)[O-])c(OC)c1 do in these assays?
TCR-CD3 inh: 8; PRMT1 FP inh: -4; SIAE inh: 1; ABHD4 inh: -3; rCAG binder: 1

How did O=C(CCc1ccccc1)NNC(=O)c1ccccc1C(=O)O do in these assays?
TCR-CD3 inh: 8; PRMT1 FP inh: -1; SIAE inh: -2; ABHD4 inh: 7; rCAG binder: 0

Results for O=C(CSc1ccc(-c2ccco2)nn1)Nc1ccccc1 ?
TCR-CD3 inh: 7; PRMT1 FP inh: 7; SIAE inh: 9; ABHD4 inh: 5; rCAG binder: 2

What do the screens show for `O=C(O)COCc1nc2ccccc2s1`?
TCR-CD3 inh: 11; PRMT1 FP inh: 53*; SIAE inh: -4; ABHD4 inh: 12; rCAG binder: 1; PRMT1 confirm: 8

Results for COc1ccc(NC(=O)c2cc3c(C)nn(-c4ccccc4)c3s2)cc1 ?
PRMT1 FP inh: 3; SIAE inh: -31; ABHD4 inh: -25; rCAG binder: 16

What do the screens show for `COC(=O)/C(C#N)=C/c1c(N2CCN(c3cccc(Cl)c3)CC2)nc2c(C)cccn2c1=O`?
TCR-CD3 inh: -1; PRMT1 FP inh: -5; SIAE inh: 2; ABHD4 inh: -7; rCAG binder: 9

What do the screens show for `O=C(c1ccco1)N1CCN=C1SCc1ccc(F)cc1`?
TCR-CD3 inh: -4; PRMT1 FP inh: -2; SIAE inh: -1; ABHD4 inh: -2; rCAG binder: 3

Results for O=C(NCCc1ccccc1)OCc1cn(Cc2cc(F)ccc2F)nn1 ?
PRMT1 FP inh: 1; SIAE inh: -4; ABHD4 inh: 0; rCAG binder: -1

Results for COc1cc(N=c2ssnc2Cl)cc(OC)c1 ?
TCR-CD3 inh: -2; PRMT1 FP inh: 63*; SIAE inh: 4; ABHD4 inh: 16; rCAG binder: 6; PRMT1 confirm: 92*

How did O=C(O)Cn1cnc2c(oc3ccccc32)c1=O do in these assays?
TCR-CD3 inh: 6; PRMT1 FP inh: -3; SIAE inh: -8; ABHD4 inh: -8; rCAG binder: 1

How did O=C(NC1CCCCN(Cc2ccc(OC(F)(F)F)cc2)C1=O)c1ccc2ccccc2c1 (stereo unspecified) do in these assays?
PRMT1 FP inh: 1; SIAE inh: -15; ABHD4 inh: -5; rCAG binder: 2

How did CCOC(=O)C1CSC2(CCC(c3ccccc3)CC2)N1 (stereo unspecified) do in these assays?
TCR-CD3 inh: -4; PRMT1 FP inh: 48*; SIAE inh: -1; ABHD4 inh: -3; rCAG binder: 1; PRMT1 confirm: 28*

Results for O=C(CCN1CCC(c2ccccc2)C1)c1ccc2c(c1)OCCO2 (stereo unspecified) ?
TCR-CD3 inh: 9; PRMT1 FP inh: 36*; SIAE inh: 3; ABHD4 inh: 1; rCAG binder: 0; PRMT1 confirm: 19

What do the screens show for `CCCOc1ccc(N2C(=O)CC(N3CCC(c4nncn4CC)CC3)C2=O)cc1` (stereo unspecified)?
TCR-CD3 inh: 3; PRMT1 FP inh: 39*; SIAE inh: 1; ABHD4 inh: 4; rCAG binder: -1; PRMT1 confirm: 0

How did COc1cc(C(=O)CCN2CCC(c3ccccc3)C2)cc(OC)c1OC (stereo unspecified) do in these assays?
TCR-CD3 inh: -4; PRMT1 FP inh: 32*; SIAE inh: 0; ABHD4 inh: -5; rCAG binder: -5; PRMT1 confirm: 16

Results for O=c1c2sccc2nc(SCc2cc(=O)n3ccccc3n2)n1Cc1ccccn1 ?
TCR-CD3 inh: -6; PRMT1 FP inh: 27*; SIAE inh: -4; ABHD4 inh: -2; rCAG binder: -1; PRMT1 confirm: 15

How did NC(=O)NC(=O)CC1S/C(=N/N=C2\CSC(=O)N2)NC1=O (stereo unspecified) do in these assays?
TCR-CD3 inh: -10; PRMT1 FP inh: 45*; SIAE inh: -6; ABHD4 inh: 0; rCAG binder: 2; PRMT1 confirm: 33*

How did O=C(NCc1ccc2c(c1)OCO2)c1nc(S(=O)(=O)Cc2ccccc2)ncc1Cl do in these assays?
TCR-CD3 inh: 3; PRMT1 FP inh: 25*; SIAE inh: -2; ABHD4 inh: -6; rCAG binder: 1; PRMT1 confirm: 17

Results for S=C(NCc1ccco1)Nc1cc(-c2ccccc2)[nH]n1 ?
TCR-CD3 inh: -7; PRMT1 FP inh: 32*; SIAE inh: -7; ABHD4 inh: -27; rCAG binder: 6; PRMT1 confirm: 29*

What do the screens show for `Cc1ccc(S(=O)(=O)NC(=O)c2cc(C)n(CCCN3CCOCC3)c2C)cc1`?
TCR-CD3 inh: 7; PRMT1 FP inh: -2; SIAE inh: -1; ABHD4 inh: -1; rCAG binder: 6

Results for C/C(=N\N1C(=O)CSC1=S)c1ccc(Br)cc1 ?
TCR-CD3 inh: 5; PRMT1 FP inh: 31*; SIAE inh: 1; ABHD4 inh: -5; rCAG binder: 11; PRMT1 confirm: 32*

How did N#Cc1c(N2C(=O)Nc3ccccc3N2O)sc2c1CCCC2 do in these assays?
TCR-CD3 inh: -1; PRMT1 FP inh: -3; SIAE inh: 4; ABHD4 inh: -3; rCAG binder: 12

Results for O=C(Cn1nnc(-c2ccc(N3CCOCC3)cc2)n1)c1cccc(F)c1 ?
PRMT1 FP inh: 4; SIAE inh: -2; ABHD4 inh: 1; rCAG binder: 4

Results for COc1ccc2ccccc2c1C(=O)/C=C\c1ccoc1 ?
TCR-CD3 inh: -2; PRMT1 FP inh: 33*; SIAE inh: 2; ABHD4 inh: 24; rCAG binder: 32; PRMT1 confirm: 7
